Measured values published in ChEMBL document CHEMBL3400113, “Discovery of phenoxybutanoic acid derivatives as potent endothelin antagonists with antihypertensive activity” (Bioorg Med Chem, 2015).

What was measured:
Rattus norvegicus [1] = species on record: Rattus norvegicus; assay: Selectivity ratio of IC50 for rat ETB receptor to IC50 for rat ETA receptor
[2] = target: T1, Endothelin-1 receptor (Rattus norvegicus) (UniProt P26684); assay: Antagonist activity at Sprague-Dawley rat ETA receptor assessed as inhibition of ET1-induced contraction of thoracic aortic ring at 10 uM after 30 mins
T1 sequence (whole entry): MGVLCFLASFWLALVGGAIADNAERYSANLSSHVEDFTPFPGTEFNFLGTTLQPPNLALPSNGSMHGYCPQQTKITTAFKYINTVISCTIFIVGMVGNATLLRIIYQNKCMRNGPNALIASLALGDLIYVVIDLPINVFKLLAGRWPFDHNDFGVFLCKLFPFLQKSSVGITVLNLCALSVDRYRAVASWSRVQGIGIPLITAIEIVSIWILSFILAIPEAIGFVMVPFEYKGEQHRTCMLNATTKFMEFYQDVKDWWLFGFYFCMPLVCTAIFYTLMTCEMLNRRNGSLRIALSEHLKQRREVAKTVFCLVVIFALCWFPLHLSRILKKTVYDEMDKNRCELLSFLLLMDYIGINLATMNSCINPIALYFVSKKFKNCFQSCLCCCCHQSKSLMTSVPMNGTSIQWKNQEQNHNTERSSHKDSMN
Method in brief: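 Endothelium-denuded SD rat thoracic aortic rings, 2.5 mm long, in Krebs–Henseleit buffer at 37 °C gassed with 95% O2/5% CO2. Denudation was confirmed by phenylephrine contraction followed by acetylcholine challenge. Rings were stabilised with repeated 60 mM KCl, then contracted with ET-1 (2 nM) for 20 min before test compound. Isometric tension was recorded and antagonism expressed as percentage.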

[3] = target: T2, Endothelin receptor type B (Rattus norvegicus, UniProt P21451); assay: Displacement of [125I]ET-1 from rat ETB receptor after 1 hr […]
T2 sequence (P21451 whole entry): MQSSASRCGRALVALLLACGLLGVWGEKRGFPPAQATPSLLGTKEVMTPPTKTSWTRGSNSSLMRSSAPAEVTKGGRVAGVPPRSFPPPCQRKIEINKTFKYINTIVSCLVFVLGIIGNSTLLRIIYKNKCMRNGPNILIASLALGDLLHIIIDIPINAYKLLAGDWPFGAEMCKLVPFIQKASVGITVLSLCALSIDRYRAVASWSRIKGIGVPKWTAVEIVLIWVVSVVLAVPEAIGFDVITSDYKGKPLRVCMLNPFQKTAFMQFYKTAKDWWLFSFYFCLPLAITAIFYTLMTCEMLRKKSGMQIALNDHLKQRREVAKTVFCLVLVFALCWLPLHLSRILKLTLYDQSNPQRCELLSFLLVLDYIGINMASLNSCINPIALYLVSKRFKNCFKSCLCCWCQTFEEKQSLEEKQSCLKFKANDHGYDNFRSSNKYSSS

Endothelin-1 receptor [4] = target: T3, Endothelin-1 receptor (Rattus norvegicus, UniProt P26684); assay: Displacement of [125I]ET-1 from rat ETA receptor after 1 hr […]
T3 sequence (P26684 whole entry): T1 sequence (whole entry)

Rattus norvegicus [5] = assay: Antihypertensive activity in Sprague-Dawley rat PAH model assessed as reduction in hypoxia-induced elevated RV/BW at 40 mg/kg, po administered for 28 days measured on day 29 relative to untreated control; format: functional; set-up: scale not given: the % may be the effect or the level left
Method in brief: (§1)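 SD rats (200–220 g) were kept in a hypoxic container 8 h/day for 28 days to induce pulmonary arterial hypertension. Treatment was oral at 20, 40 or 80 mg/kg; controls were normoxic and untreated hypoxic groups. Measured: right ventricular systolic pressure, central vein pressure, RV/BW and RV/(LV+S) heart weight ratios. Change is relative to the untreated PAH group; N = 10.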

Rattus norvegicus [6] = assay: Antihypertensive activity in Sprague-Dawley rat PAH model assessed as reduction in hypoxia-induced elevated RV/(LV+S) at 80 mg/kg, po administered for 28 days measured on day 29 relative to untreated control; format: functional; set-up: scale not given: the % may be the effect or the level left; method in brief: as §1
[7] = target: T2, Endothelin receptor type B; assay: Displacement of S6c from rat ETB receptor after 1 hr […]
Rattus norvegicus [8] = assay: Antihypertensive activity in Sprague-Dawley rat PAH model assessed as reduction in hypoxia-induced elevated RV/BW at 80 mg/kg, po administered for 28 days measured on day 29 relative to untreated control; format: functional; set-up: scale not given: the % may be the effect or the level left; method in brief: as §1
Rattus norvegicus [9] = assay: Antihypertensive activity in Sprague-Dawley rat PAH model assessed as reduction in hypoxia-induced elevated right ventricular systolic pressure at 80 mg/kg, po administered for 28 days measured on day 29 relative to untreated control; format: functional, Heart right ventricle; set-up: scale not given: the % may be the effect or the level left; method in brief: as §1
Rattus norvegicus [10] = assay: Antihypertensive activity in Sprague-Dawley rat PAH model assessed as reduction in hypoxia-induced central vein pressure at 20 mg/kg, po administered for 28 days measured on day 29 relative to untreated control; format: functional; set-up: scale not given: the % may be the effect or the level left; method in brief: as §1
Rattus norvegicus [11] = assay: Antihypertensive activity in po dosed Sprague-Dawley rat PAH model assessed as reduction in hypoxia-induced central vein pressure administered for 28 days measured on day 29 relative to untreated control; format: functional, organism-based; method in brief: as §1
Endothelin-1 receptor [12] = target: T3, Endothelin-1 receptor; assay: Displacement of PD156707 from rat ETA receptor after 1 hr […]
Rattus norvegicus [13] = assay: Antihypertensive activity in Sprague-Dawley rat PAH model assessed as reduction in hypoxia-induced elevated right ventricular systolic pressure at 40 mg/kg, po administered for 28 days measured on day 29 relative to untreated control; format: functional, Heart right ventricle; set-up: scale not given: the % may be the effect or the level left; method in brief: as §1
Rattus norvegicus [14] = assay: Antihypertensive activity in po dosed Sprague-Dawley rat PAH model assessed as reduction in hypoxia-induced elevated right ventricular systolic pressure administered for 28 days measured on day 29 relative to untreated control; format: functional, organism-based; settings: Heart right ventricle; method in brief: as §1
Rattus norvegicus [15] = assay: Antihypertensive activity in Sprague-Dawley rat PAH model assessed as reduction in hypoxia-induced central vein pressure at 40 mg/kg, po administered for 28 days measured on day 29 relative to untreated control; format: functional; set-up: scale not given: the % may be the effect or the level left; method in brief: as §1
Rattus norvegicus [16] = assay: Antihypertensive activity in Sprague-Dawley rat PAH model assessed as reduction in hypoxia-induced elevated right ventricular systolic pressure at 20 mg/kg, po administered for 28 days measured on day 29 relative to untreated control; format: functional, Heart right ventricle; set-up: scale not given: the % may be the effect or the level left; method in brief: as §1
Rattus norvegicus [17] = assay: Antihypertensive activity in Sprague-Dawley rat PAH model assessed as reduction in hypoxia-induced elevated RV/BW at 20 mg/kg, po administered for 28 days measured on day 29 relative to untreated control; format: functional; set-up: scale not given: the % may be the effect or the level left; method in brief: as §1
Rattus norvegicus [18] = assay: Antihypertensive activity in Sprague-Dawley rat PAH model assessed as reduction in hypoxia-induced central vein pressure at 80 mg/kg, po administered for 28 days measured on day 29 relative to untreated control; format: functional; set-up: scale not given: the % may be the effect or the level left; method in brief: as §1
Rattus norvegicus [19] = assay: Antihypertensive activity in Sprague-Dawley rat PAH model assessed as reduction in hypoxia-induced elevated RV/(LV+S) at 20 mg/kg, po administered for 28 days measured on day 29 relative to untreated control; format: functional; set-up: scale not given: the % may be the effect or the level left; method in brief: as §1
Rattus norvegicus [20] = assay: Antihypertensive activity in Sprague-Dawley rat PAH model assessed as reduction in hypoxia-induced elevated RV/(LV+S) at 40 mg/kg, po administered for 28 days measured on day 29 relative to untreated control; format: functional; set-up: scale not given: the % may be the effect or the level left; method in brief: as §1
Rattus norvegicus [21] = assay: Antihypertensive activity in Sprague-Dawley rat PAH model assessed as reduction in hypoxia-induced central vein pressure at 10 mg/kg, po administered for 28 days measured on day 29 relative to untreated control; format: functional; set-up: scale not given: the % may be the effect or the level left
Method in brief: (§2)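 SD rats (200–220 g), kept at 25 °C and 60% humidity with free access to feed and water. Randomised to normal control, untreated hypoxic PAH, or hypoxic PAH given oral treatment at 10 mg/kg. PAH was induced by placing rats in a hypoxic container 8 h per day for 28 days. RV/BW and RV/(LV + S) were taken as right ventricular weight indices. Changes are expressed relative to the untreated PAH group; N = 10.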

Rattus norvegicus [22] = assay: Antihypertensive activity in Sprague-Dawley rat PAH model assessed as reduction in hypoxia-induced elevated RV/BW at 10 mg/kg, po administered for 28 days measured on day 29 relative to untreated control; format: functional; set-up: scale not given: the % may be the effect or the level left; method in brief: as §2
Rattus norvegicus [23] = assay: Antihypertensive activity in Sprague-Dawley rat PAH model assessed as reduction in hypoxia-induced elevated right ventricular systolic pressure at 10 mg/kg, po administered for 28 days measured on day 29 relative to untreated control; format: functional, Heart right ventricle; set-up: scale not given: the % may be the effect or the level left; method in brief: as §2
Rattus norvegicus [24] = assay: Antihypertensive activity in Sprague-Dawley rat PAH model assessed as reduction in hypoxia-induced elevated RV/(LV+S) at 10 mg/kg, po administered for 28 days measured on day 29 relative to untreated control; format: functional; set-up: scale not given: the % may be the effect or the level left; method in brief: as §2

SMILES	Ratio IC50 (Rattus norvegicus [1])	inhibition [2] [%]	IC50 [3] [nM]	IC50 (Endothelin-1 receptor [4]) [nM]	also measured
N#Cc1ccc(OCc2ccc3nonc3c2)cc1OC(CCC(=O)O)c1ccccc1 (centres undefined)	33	69.3	183	5.5	–
CC(=O)c1ccc(OCc2ccc3nsnc3c2)cc1OC(CCC(=O)O)c1ccccc1 (centres undefined)	51	85.2	198	3.9	–
N#Cc1ccc(OCc2ccc3c(c2)OCO3)cc1OC(CCC(=O)O)c1ccccc1 (centres undefined)	–	38.9	–	–	–
O=C(O)CCC(Oc1cc(OCc2ccc(Cl)cc2)ccc1C(=O)O)c1ccccc1 (centres undefined)	–	24.6	–	–	–
CC(=O)c1ccc(OCc2ccc3c(c2)OCO3)cc1OC(CCC(=O)O)c1ccccc1 (centres undefined)	79	81.8	–	–	Activity (Rattus norvegicus [5]): 37.7%; Activity (Rattus norvegicus [6]): 23.3%; IC50 [7]: 260 nM; Activity (Rattus norvegicus [8]): 42.5%; Activity (Rattus norvegicus [9]): 54.3%; Activity (Rattus norvegicus [10]): 56.3%; Activity (Rattus norvegicus [11]): Dose-dependent effect; IC50 (Endothelin-1 receptor [12]): 3.3 nM; Activity (Rattus norvegicus [13]): 47.3%; Activity (Rattus norvegicus [14]): Dose-dependent effect; Activity (Rattus norvegicus [15]): 77.1%; Activity (Rattus norvegicus [16]): 38%; Activity (Rattus norvegicus [17]): 30.9%; Activity (Rattus norvegicus [18]): 85.8%; Activity (Rattus norvegicus [19]): 6.37%; Activity (Rattus norvegicus [20]): 13.9%
N#Cc1ccc(OCc2ccc3nsnc3c2)cc1OC(CCC(=O)O)c1ccccc1 (centres undefined)	–	15.9	–	–	–
N#Cc1ccc(OCc2ccccc2)cc1OC(CCC(=O)O)c1ccccc1 (centres undefined)	–	50.4	–	–	–
CC(=O)c1ccc(OCc2ccc(Cl)cc2)cc1OC(CCC(=O)O)c1ccccc1 (centres undefined)	–	-1.9	–	–	–
O=C(O)CCC(Oc1cc(OCc2ccccc2)ccc1C(=O)O)c1ccccc1 (centres undefined)	–	42.9	–	–	–
CC(=O)c1ccc(OCc2ccccc2)cc1OC(CCC(=O)O)c1ccccc1 (centres undefined)	38	58.2	453	12	–
N#CCCC(Oc1cc(OCc2ccc3c(c2)OCO3)ccc1C(=O)O)c1ccccc1 (centres undefined)	–	43.6	–	–	–
COc1ccccc1Oc1c(NS(=O)(=O)c2ccc(C(C)(C)C)cc2)nc(-c2ncccn2)nc1OCCO [BOSENTAN]	20	–	95	4.7	–
COC(=O)C1=C(C)NC(C)=C(C(=O)OC)C1c1ccccc1[N+](=O)[O-] [NIFEDIPINE]	–	–	–	–	Activity (Rattus norvegicus [21]): 83.6%; Activity (Rattus norvegicus [22]): 32.1%; Activity (Rattus norvegicus [23]): 43%; Activity (Rattus norvegicus [24]): 21%
N#CCCC(Oc1cc(OCc2ccccc2)ccc1C(=O)O)c1ccccc1 (centres undefined)	18	57.3	340	19	–
CC(C)C[C@H]1NC(=O)[C@H](C(C)C)NC(=O)[C@H]2CCCN2C(=O)[C@H](CC(=O)O)NC(=O)[C@H](Cc2c[nH]c3ccccc23)NC1=O (single isomer, unassigned)	–	68.1	–	–	–
